Columns and labels:
[1] = molecular target: T1, Snake venom metalloproteinase neuwiedase (Bothrops pauloensis, UniProt Q9I9R4); assay: Inhibition of Bothrops pauloensis MP1 assessed as reduction in azocaseinolytic activity after 30 mins
T1 sequence (Q9I9R4 whole entry): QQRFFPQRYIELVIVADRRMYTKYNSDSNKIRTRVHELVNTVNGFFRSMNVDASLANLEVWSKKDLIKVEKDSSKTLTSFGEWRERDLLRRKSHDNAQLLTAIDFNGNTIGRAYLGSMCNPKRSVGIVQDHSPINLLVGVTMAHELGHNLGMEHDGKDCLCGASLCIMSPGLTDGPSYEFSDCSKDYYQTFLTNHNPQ
How it was run: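 Purified BpMP-I (7.5 μg per reaction) was preincubated with compound for 30 min at 37 °C. It was then added to azocasein (1 mg/mL) in 0.05 M Tris–HCl pH 7.8 with 0.15 M NaCl and incubated for 30 min at 37 °C. The reaction was stopped with 20% TCA, held 30 min at room temperature and centrifuged. Supernatant was read at A405. IC50 is the concentration giving 50% loss of azocaseinolytic activity.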

[2] = test system: Snake venom; assay: Antihemorrhagic activity in Bothrops pauloensis crude venom injected Swiss mouse assessed as reduction in hemorrhagic halo at 1:20 venom to compound ratio administered via intradermal route; type: functional
[3] = test system: Snake venom; assay: Antihemorrhagic activity in Bothrops pauloensis crude venom injected Swiss mouse assessed as reduction in hemorrhagic halo at 1:1 to 1:20 venom to compound ratio administered via intradermal route; type: functional
[4] = test system: Snake venom; assay: Antihemorrhagic activity in Bothrops pauloensis crude venom injected Swiss mouse assessed as reduction in hemorrhagic halo at 1:10 venom to compound ratio administered via intradermal route 10 mins after venom injection; type: functional; design: scale not given: the % may be the effect or the level left
How it was run: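 Treatment protocol in Swiss male mice (n = 4, 18–22 g). B. pauloensis crude venom (16.3 μg, two minimum hemorrhagic doses) was injected intradermally in the dorsal region. Compound followed 10 min later by the same route at 1:10 venom/compound (w/w). At 150 min the mice were anesthetized and killed, and the skin halo was measured by caliper. Results are percent inhibition versus venom-only controls, mean ± SD.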

[5] = test system: Snake venom; assay: Antihemorrhagic activity in Bothrops pauloensis crude venom injected Swiss mouse assessed as reduction in hemorrhagic halo at 1:5 venom to compound ratio administered via intradermal route; type: functional; design: scale not given: the % may be the effect or the level left
[6] = test system: Snake venom; assay: Antihemorrhagic activity in Bothrops pauloensis crude venom injected Swiss mouse assessed as reduction in hemorrhagic halo at 1:1 venom to compound ratio administered via intradermal route; type: functional; design: scale not given: the % may be the effect or the level left
[7] = test system: Snake venom; assay: Antihemorrhagic activity in Bothrops pauloensis crude venom injected Swiss mouse assessed as reduction in hemorrhagic halo at 1:10 venom to compound ratio administered via intradermal route; type: functional; design: scale not given: the % may be the effect or the level left

| SMILES | IC50 ([1]; read-out: IC50) [mM] | IC50 [1] | further results |
| --- | --- | --- | --- |
| COc1ccc(/C=N/NC(N)=S)cc1 | 3.01 |  |  |
| c1cnc2c(c1)ccc1cccnc12 [PHENANTHROLINE] | 0.47 |  |  |
| NC(=S)N/N=C/c1ccccc1 [PHENYLTHIOSEMICARBAZONE] | 4.22 |  |  |
| COc1ccc(/C=N/NC(N)=O)cc1 |  | Not Active |  |
| COc1ccc(/C(CCC(=O)O)=N/NC(N)=S)cc1 | 0.0791 |  | inhibition (INH) [2]: 43% |
| NC(=O)N/N=C/c1ccc(C(=O)O)cc1 |  | Not Active |  |
| NC(=O)N/N=C/c1ccc(O)cc1O |  | Not Active |  |
| NC(=S)N/N=C/c1ccc(Br)cc1 | 3.14 |  |  |
| COc1ccc(/C=N/NC(N)=S)cc1O | 3.41 |  |  |
| NC(=O)N/N=C/c1cccc(O)c1 |  | Not Active |  |
| NC(=S)N/N=C/c1ccc(Cl)cc1 | 4.25 |  |  |
| NC(=O)N/N=C/c1ccc(O)cc1 |  | Not Active |  |
| COc1ccc(/C(CCCC(=O)O)=N/NC(N)=S)cc1 | 0.00177 |  | Activity [3]: Dose-dependent effect; Activity [4]: 31%; Activity [5]: 84%; Activity [6]: 41%; inhibition (INH) [2]: 100%; Activity [7]: 100% |
| NC(=O)N/N=C/c1ccc(Cl)cc1 |  | Not Active |  |
